Neddyl block: inhibitors of human cullin neddylation; P61081+Q13564; TR-FRET cullin neddylation, biochemical; inhibition, % at 25 µM; 360,000 compounds, 0.58% hits; in the data active = inhibition above about 36%
HNF4A DNA FP: change in binding of human HNF4 alpha to DNA | P41235 | HNF4a-FITC DNA binding, fluorescence polarization, 1 h | activity change, % at 10 µM | 360,000 compounds, 0.3% hits | AID 1224865; in the data active = activity change above about 30%, passing the limit was not always enough
Rpn11 inh: inhibitors of human proteasome Rpn11. human 26S proteasome, Ub4-pepOG fluorescence polarization; 20S core pre-blocked with epoxomicin. inhibition, % at 20 µM. 360,000 compounds, 0.59% hits. AID 588493;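 active = inhibition at 20 µM, scaled to each plate's controls, above about 33%, limit read from the data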
PREPL inh: inhibitors of human prolyl oligopeptidase-like enzyme PREPL | Q4J6C6 | 320,000 compounds, 0.68% hits | inhibition, % at 5.96 µM | recombinant PREPL, fluorescence polarization activity-based probe
Target sequence (Q4J6C6 whole entry, looked up): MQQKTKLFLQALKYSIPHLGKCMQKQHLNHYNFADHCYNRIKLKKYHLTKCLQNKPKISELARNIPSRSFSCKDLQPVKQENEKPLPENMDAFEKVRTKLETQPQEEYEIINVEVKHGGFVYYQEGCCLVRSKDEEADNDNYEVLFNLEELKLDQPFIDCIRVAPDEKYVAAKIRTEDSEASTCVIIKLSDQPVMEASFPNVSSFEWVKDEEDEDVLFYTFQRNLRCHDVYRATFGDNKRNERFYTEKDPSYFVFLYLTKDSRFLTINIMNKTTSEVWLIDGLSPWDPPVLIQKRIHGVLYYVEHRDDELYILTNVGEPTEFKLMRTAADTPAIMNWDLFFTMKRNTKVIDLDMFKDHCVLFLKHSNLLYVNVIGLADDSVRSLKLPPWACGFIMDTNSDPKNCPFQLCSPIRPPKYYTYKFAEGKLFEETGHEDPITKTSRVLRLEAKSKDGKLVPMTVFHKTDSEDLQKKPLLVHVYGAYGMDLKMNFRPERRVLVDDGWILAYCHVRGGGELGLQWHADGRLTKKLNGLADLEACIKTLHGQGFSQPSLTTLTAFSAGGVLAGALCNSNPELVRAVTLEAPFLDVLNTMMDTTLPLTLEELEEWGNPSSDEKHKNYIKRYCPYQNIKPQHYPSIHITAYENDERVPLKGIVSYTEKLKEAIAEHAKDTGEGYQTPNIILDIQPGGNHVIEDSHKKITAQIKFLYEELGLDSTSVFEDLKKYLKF
TbMetRS inhib: blocks T. brucei methionyl-tRNA synthetase activity; purified T. brucei MetRS, ATP depletion, Kinase-Glo luminescence; inhibition, % at 11.9 µM; 360,000 compounds, 0.4% hits; AID 624268;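 active = inhibition above a per-plate cutoff of the control wells' mean inhibition plus 3 SD, cut at about 5.5% in these data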
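Test system – parasite MetRS enzyme · Reagent – substrates ATP, L-methionine and bulk Escherichia coli tRNA · Doses – 11.9 µM compound single dose, 0.9% DMSO · Times – 15 min enzyme-compound preincubation, 2 h reaction, 10 min detection, 25 °C · Signal – Kinase-Glo luminescence, ATP depletion format · Controls – DMSO-only wells as low control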
CSN deneddyl inh: CSN deneddylation inhibition; Q92905; Purified CSN, SCF-Nedd8-OG deneddylation, fluorescence polarization; inhibition, % at 12.5 µM; 360,000 compounds, 0.38% hits; AID 651999;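 active = pattern-corrected inhibition above about 35%, with an unprinted fluorescence ratio check between 0.5 and 1.5, limit read from the data, passing the limit was not always enough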
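Schedule: reaction 90 min, room temperature / Assay system: HEK293T-derived human Csn5 enzyme / Input: Csn5 at 0.24 nM final / Measure: inhibition of Csn5 cleavage, % / Control set: substrate-only high control, full reaction low control / Technique: fluorescence polarization of the substrate / Buffer or medium: Tris/NaCl/DTT buffer, pH 7.5 / Reagent: SCFSkp2-Nedd8OG substrate at 10 nM final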
PREPL inh cf: confirmation of human PREPL enzyme inhibitors; shares compounds with PREPL inh; inhibition, % at 5.96 µM; 2,000 compounds, 67% hits; recombinant PREPL, fluorescence polarization activity probe
Of the large screens only hits and unclear results are named; the others gave an inactive call (follow-up assays come after a bar, where shown). Most compounds without a hit are left out; they make up all but 2.4% or so of the library. Rule as the data show it, unless noted: active = inhibition above about 43%; inactive = the rest.

COc1ccc(/C=C/c2cc[n+](C(=O)Cc3ccccc3)cc2)cc1	PREPL inh 45 | PREPL inh cf inactive
O=C(CCn1c(=O)oc2ccccc21)N1CCN(c2ccccc2F)CC1	PREPL inh 62.1 | PREPL inh cf inactive
Nc1c(N)c2ccccc2oc1=O	none
CCC(=O)N1CCN(c2ccc(NC(=O)COc3cccc(C)c3C)cc2)CC1	PREPL inh 52.6 | PREPL inh cf 55.6
CNC(=S)N1N=C(c2ccc(Br)cc2)CC1c1ccc(N(C)C)cc1 (centres undefined)	PREPL inh 48 | PREPL inh cf 50
NC(=O)CC(NC(=O)Cc1ccc(Br)cc1)c1ccc(NC2CCCCCCC2)c([N+](=O)[O-])c1 (centres undefined)	none (not shown: Rpn11 inh, PREPL inh)
CCOc1cc(C2C3=C(CC(C)(C)CC3=O)N(C)C3=C2C(=O)CC(C)(C)C3)ccc1O	none
C#CCNC(=O)C1=C[C@@H](c2ccc(C#C)cc2)[C@H](CCCO)[C@@H](OCC)O1	none
C[C@H](CO)N1C[C@H](C)[C@H](CN(C)Cc2ccccc2)Oc2c(NC(=O)Nc3ccc(F)cc3)cccc2C1=O	PREPL inh 53 | PREPL inh cf 55
C[C@H]1[C@@H](OC(=O)CCC(=O)O)O[C@@H]2OC3(C)CC[C@H]4[C@H](C)CC[C@@H]1[C@@]24OO3	none (no result: Neddyl block, HNF4A DNA FP, Rpn11 inh, TbMetRS inhib, CSN deneddyl inh)
CN(C)c1ccc(-n2cc3c(=O)n(C)c(=O)n(C)c3c2)cc1	none (not shown: Neddyl block)
COc1ccc2c(COC(=O)c3ccc(C)c(S(=O)(=O)N4CCOCC4)c3)cc(=O)oc2c1	none (no result: PREPL inh)
CCc1ccc(OCC(=O)Nc2ccc(N3CCN(C(=O)c4ccccc4)CC3)cc2)cc1	PREPL inh 58.1 | PREPL inh cf 56.4
O=C(CS(=O)c1ccc(C(F)(F)F)cc1[N+](=O)[O-])Oc1ccccc1 (centres undefined)	PREPL inh 53 | PREPL inh cf 52
CC(C)(C)[C@@H]1COC(=O)[C@H](Cc2ccc(F)cc2)CC/C=C\C[C@@H](CC(=O)N(CCO)Cc2ccccc2)C(=O)N1	PREPL inh 47.3 | PREPL inh cf 50.7
CC(C)OCCCNC(=O)CCCC(=O)Nc1ccc(OCCc2ccccc2)cc1	none
CCOc1cccc(CN2CCC(Oc3ccc(C(=O)N4CCCC4)cc3)CC2)c1O	none (no result: PREPL inh)
COc1ccc(OCC(=O)Nc2ccc(N3CCN(C(=O)c4ccccc4C)CC3)cc2)cc1	none
C/C(=N\NC(=O)c1ccc(-n2cnnn2)cc1)c1ccc(Cl)cc1	none
O=C(OCC(=O)N1CCN(c2ccc(F)cc2)CC1)c1cnc2ccccc2n1	PREPL inh 49 | PREPL inh cf inactive
Cc1cnc(C(=O)Nc2c(-c3ccccc3)[nH][nH]c2=O)cn1	none (no result: Rpn11 inh, PREPL inh)
CC(=O)N1c2ccc(S(=O)(=O)N3CCC(C(=O)Nc4cccc(C(F)(F)F)c4)CC3)cc2CC1C (centres undefined)	none
O=C(CN1C(=O)C2CC=CCC2C1=O)N1CCN(c2ccc([N+](=O)[O-])cc2)CC1 (centres undefined)	PREPL inh 48.4 | PREPL inh cf inactive
COc1cc(-c2nc3c[n+](CC(=O)c4ccccc4)ccc3n2C)cc(OC)c1OC	PREPL inh 53 | PREPL inh cf inactive
Cc1nn(-c2ccccc2)c(C)c1C(=O)NCc1ccccc1F	none
O=C(Cc1ccccc1)N/N=C/c1ccc(-c2ccc([N+](=O)[O-])cc2)o1	none
C#CCOCCOCCOCCNc1nc(N2CCN(C(=O)C(Cc3ccc(O)cc3)n3cc(C(N)CC(C)C)nn3)CC2)nc(N2CCN(C(=O)C(Cc3cc4ccccc4[nH]3)n3cc(C(N)C(C)CC)nn3)CC2)n1 (centres undefined)	PREPL inh 51 (no result: Neddyl block, HNF4A DNA FP, Rpn11 inh, TbMetRS inhib, CSN deneddyl inh) | PREPL inh cf 51
Cc1ccccc1Cn1c(=N)n(CC(O)c2ccco2)c2ccccc21 (centres undefined)	PREPL inh 44.9 | PREPL inh cf inactive
Cc1ccc(-n2c(SCC(=O)N(C)C3CCS(=O)(=O)C3)nc3ccccc3c2=O)c(C)c1 (centres undefined)	PREPL inh 53 | PREPL inh cf inactive
O=C(CSc1cccc(C(F)(F)F)c1)Nc1ccc(N2CCOCC2)cc1	PREPL inh 47 | PREPL inh cf 55
O=C(Nc1ccc(Br)cn1)c1cccc2c1-c1ccccc1C2=O	none
CCOC(=O)C1(CCOc2ccccc2)CCN(Cc2cccc(OC)c2)CC1	none
C[C@H](CO)N1C[C@H](C)[C@@H](CN(C)S(=O)(=O)c2cccs2)Oc2c(NC(=O)Cc3ccccc3)cccc2C1=O	PREPL inh 43 | PREPL inh cf inactive
COc1ccc(N2CCN(S(=O)(=O)c3ccc(OC)c(C(=O)N4CCCC4)c3)CC2)cc1	none
O=c1c2ccccc2sc2ccc(NCCCN3CCOCC3)cc12	PREPL inh 45 | PREPL inh cf inactive
O=C(CSc1ccccc1F)Nc1ccc(N2CCOCC2)cc1	PREPL inh 55 | PREPL inh cf 52
c1ccc(N2CCN(c3nc(-c4ccccn4)nc4ccccc34)CC2)cc1	PREPL inh 83 | PREPL inh cf 79
COc1ccc(-c2c[n+]3c4n2CCCCC4=C(c2ccccc2)C3)cc1	PREPL inh 54 | PREPL inh cf inactive
COc1ccc(NC(=O)Nc2cccc3c2O[C@@H](CN(C)CC2CCCCC2)[C@@H](C)CN([C@H](C)CO)C3=O)cc1	PREPL inh 57 | PREPL inh cf 51
Cc1ccc(NC(=O)CSc2nnc(Cc3ccccc3)o2)cc1	none
CC[n+]1ccc(C)c2cc(P(=O)(c3ccccc3)c3ccccc3)ccc21	PREPL inh 57.0 | PREPL inh cf inactive
CN(C)c1ccc(NC(=O)c2cc3c(=O)n4ccccc4nc3n2C)cc1	PREPL inh 43 | PREPL inh cf inactive
CCN(C[C@H]1N[C@@](C)(C(=O)OC)[C@H]2C(=O)N(C)C(=O)[C@@H]12)C(=O)COC	none
O=c1[nH]n2c(=O)c3c([nH]c2c1N=Nc1cccc(Cl)c1)CCCC3	PREPL inh 55 | PREPL inh cf 58
CN(CCc1nc2ccccc2[nH]1)Cc1nc(CC2CC2)no1	none
CCNC(=O)C1(C)CCN(Cc2noc(-c3c(C)noc3C)n2)C1 (centres undefined)	none (no result: PREPL inh)
COC(=O)c1ccc(-c2nc(CN3CCN(C(=O)c4ccco4)CC3)c(C)o2)cc1	none (no result: PREPL inh)
Cc1cnc(C2OCCO2)c2cccc([N+](=O)[O-])c12	none (no result: PREPL inh)
